Active and inactive are the calls of the source.
Columns and labels:
Mus musculus [1] = experiment: Antinociceptive activity in carrageenan-induced Swiss mouse model of mechanical hyperalgesia at 100 umol/kg, po pretreated for 1 hr followed by carrageenan challenge measured at 3 hrs post dose by Von Frey filament assay; type: functional, organism-based
Procedure, shortened: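 Male Swiss mice (n=8) dosed orally with 100 µmol/kg or vehicle 1 h before intraplantar carrageenan (100 µg/paw). Mechanical threshold measured by up-and-down Von Frey method after 60 min acclimation on a wire screen. Started at 0.4 g filament, ≥6 trials at 10 s intervals, about 4 s per application. Reported as mean threshold in grams ± SEM.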

Mus musculus [2] = experiment: Antiinflammatory activity in formalin-induced nociception Swiss mouse model assessed as reduction in time spent licking formalin injected hind paw during neurogenic phase at 100 umol/kg, po pretreated for 1 hr followed by formalin challenge measured up to 5 mins; type: functional, organism-based
Procedure, shortened: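 Male Swiss mice (22-28 g), n=8 per group, given oral vehicle (saline + DMSO 2%) or 100 µmol/kg 1 h before formalin (5% in 0.9% saline, 20 µl) into the right hind paw sub-plantar region. Morphine 39 µmol/kg i.p. was given 30 min before. Paw-licking time recorded at 0–5 min (neurogenic phase) and 20–30 min (inflammatory phase).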

SH-SY5Y [3] = experiment: Antioxidant activity in human SH-SY5Y cells assessed as reduction in H2O2-induced reactive oxygen species formation measured after 24 hrs by DCFH-DA probe based fluorescence assay; type: functional, cell-based
Mus musculus [4] = experiment: In vivo inhibition of COX-2 activity in carrageenan-induced Swiss mouse serum at 100 umol/kg, po pretreated for 1 hr followed by carrageenan challenge after 3 hrs by ELISA relative to control; type: functional
Procedure, shortened: (§1)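 Male Swiss mice given oral drug (100 µmol/kg) or vehicle 1 h before intraplantar carrageenan (legend: 400 µg/paw). At 3 h, animals anaesthetised with chloral hydrate and cardiac blood taken. Serum separated (1500 rpm, 20 min) and frozen at -70 °C. COX-1, COX-2 and 5-LOX measured by specific sandwich ELISA at 450 nm. Expressed as % enzymatic activity, mean ± SEM, n=8.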

Acetylcholinesterase = Acetylcholinesterase (Electrophorus electricus, UniProt O42275); experiment: Non-competitive inhibition of Electrophorus electricus AChE using acetylthiocholine iodide as substrate pretreated for 10 mins followed by substrate addition measured at 12 secs interval for 5 mins by Ellman's method
Acetylcholinesterase, sequence (O42275 whole entry): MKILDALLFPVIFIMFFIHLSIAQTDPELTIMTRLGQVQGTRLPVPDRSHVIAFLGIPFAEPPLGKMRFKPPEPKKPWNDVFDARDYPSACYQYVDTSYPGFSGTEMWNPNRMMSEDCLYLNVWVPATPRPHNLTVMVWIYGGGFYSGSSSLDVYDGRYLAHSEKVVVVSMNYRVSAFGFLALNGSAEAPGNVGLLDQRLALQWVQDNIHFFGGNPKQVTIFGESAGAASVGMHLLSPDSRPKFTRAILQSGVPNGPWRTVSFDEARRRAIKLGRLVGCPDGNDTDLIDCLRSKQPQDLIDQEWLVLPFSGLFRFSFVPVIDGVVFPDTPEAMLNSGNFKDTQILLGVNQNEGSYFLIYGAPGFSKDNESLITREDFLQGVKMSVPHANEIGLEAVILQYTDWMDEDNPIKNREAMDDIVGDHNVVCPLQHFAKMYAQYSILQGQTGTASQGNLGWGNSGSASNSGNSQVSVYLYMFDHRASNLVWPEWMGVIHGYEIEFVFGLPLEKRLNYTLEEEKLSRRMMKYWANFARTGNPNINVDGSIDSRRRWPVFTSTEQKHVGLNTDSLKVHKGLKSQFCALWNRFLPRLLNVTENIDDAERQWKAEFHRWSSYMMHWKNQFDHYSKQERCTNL

[5] = target: Acetylcholinesterase (Electrophorus electricus) (UniProt O42275); experiment: Inhibition of Electrophorus electricus AChE at 30 uM using acetylthiocholine iodide as substrate pretreated for 10 mins followed by substrate addition measured at 12 secs interval for 5 mins by Ellman's method relative to control
Acetylcholinesterase (Electrophorus electricus), sequence (O42275 24-633 limits assumed): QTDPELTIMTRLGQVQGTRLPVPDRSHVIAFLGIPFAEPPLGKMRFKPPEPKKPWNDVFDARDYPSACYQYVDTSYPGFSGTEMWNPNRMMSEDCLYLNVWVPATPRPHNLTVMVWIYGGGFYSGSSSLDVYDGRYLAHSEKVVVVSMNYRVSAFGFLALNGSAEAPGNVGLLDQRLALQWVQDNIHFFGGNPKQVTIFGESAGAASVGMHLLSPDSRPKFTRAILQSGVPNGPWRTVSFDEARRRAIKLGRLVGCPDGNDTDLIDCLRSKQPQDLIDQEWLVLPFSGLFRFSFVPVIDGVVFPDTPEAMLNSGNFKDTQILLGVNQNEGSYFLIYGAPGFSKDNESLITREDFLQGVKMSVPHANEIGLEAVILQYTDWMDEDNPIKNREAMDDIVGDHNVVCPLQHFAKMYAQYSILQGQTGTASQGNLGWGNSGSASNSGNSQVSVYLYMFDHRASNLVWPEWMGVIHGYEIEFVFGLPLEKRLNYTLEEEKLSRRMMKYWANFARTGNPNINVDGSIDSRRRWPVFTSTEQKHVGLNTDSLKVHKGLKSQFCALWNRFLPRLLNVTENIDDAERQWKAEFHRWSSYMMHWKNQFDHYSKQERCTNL
Procedure, shortened: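 Enzyme (0.5 U/mL) with DTNB (10 mM) in 0.1 M sodium phosphate pH 7.4; compound at 30 μM preincubated 10 min, then acetylthiocholine or butyrylthiocholine iodide added ([…]); A412 read every 12 s for 5 min. Velocity as percent of vehicle control; means and pooled SD from 2-4 experiments in triplicate. DMSO ≤0.2% final.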

Mus musculus [6] = experiment: Anti-inflammatory activity in Swiss mouse model of LPS-induced peritonitis assessed as inhibition of leukocyte migration at 100 umol/kg, po pretreated for 30 mins followed by LPS challenge measured after 4 hrs by Neubauer chamber method; type: functional, organism-based
Procedure, shortened: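 Adult male Swiss mice (22-28 g), n=8 per group, dosed orally with 100 µmol/kg or vehicle (saline + DMSO 2%). 30 min later E. coli 026:B6 LPS, 100 µg/kg i.p. in sterile saline. Killed at 4 h by halothane overdose. Peritoneum lavaged with 10 ml PBS containing 0.5% sodium citrate. Total leukocytes counted in a Neubauer chamber, expressed as cells per cavity, mean ± SEM.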

SH-SY5Y [7] = experiment: Neuroprotective activity in human SH-SY5Y cells assessed as reduction in amyloid beta (1 to 42)-induced early vacuole formation at 20 uM after 4 hrs by MTT dye based microscopic method; type: functional, cell-based
Procedure, shortened: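 SH-SY5Y cells seeded at 3 x 10^4 cells/well, grown 24 h. Treated with compound (20 µM) plus Aβ1-42 oligomers (10 µM) for 4 h at 37 °C. Oligomers were prepared from HFIP-treated, DMSO-dissolved peptide and checked by TEM. MTT (5 mg/mL in PBS) added for 2 h. Cells inspected by light microscopy for needle-like exocytosed formazan crystals.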

[8] = Metal chelating activity assessed as absorption maximum for compound-Zn2+ complex formation at 75 uM after 30 mins by UV-Vis spectrophotometric method; type: functional
Procedure, shortened: (§2)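 UV-Vis spectra in ethanol of compound at 75 µM alone or after 30 min incubation with CuSO4, FeSO4, FeCl3 or ZnCl2 (150 µM). Absorption maxima recorded.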

SH-SY5Y [9] = experiment: Antioxidant activity in human SH-SY5Y cells assessed as reduction in H2O2-induced reactive oxygen species formation at 20 uM pretreated for 24 hrs followed by H2O2 addition measured after 30 mins DCFH-DA probe based fluorescence assay; type: functional, cell-based
Procedure, shortened: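 SH-SY5Y cells treated 24 h with compound (20 µM in figure), then exposed to 100 µM H2O2 for 30 min. Intracellular ROS read with DCFH-DA probe (10 µg/mL, 30 min preload) at ex 485/em 535 nm. Expressed as % of control cells; mean ± SD, three independent experiments.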

Mus musculus [10] = experiment: In vivo inhibition of 5-LOX activity in carrageenan-induced Swiss mouse serum at 100 umol/kg, po pretreated for 1 hr followed by carrageenan challenge after 3 hrs by ELISA relative to control; type: functional; procedure, shortened: as §1
[11] = Antioxidant activity assessed as DPPH radical scavenging activity measured after 30 mins; type: functional
Procedure, shortened: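 DPPH scavenging: compound at 12.5, 25, 50 and 100 µM in ethanol (4 mL) mixed with 1 mL of 0.5 mM DPPH in ethanol. Shaken 30 min at room temperature, absorbance read at 517 nm. % inhibition = (A control − A sample)/A control × 100. Run in triplicate; EC50 obtained by linear regression of mean values.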

SH-SY5Y [12] = experiment: Neuroprotective activity in human SH-SY5Y cells assessed as reduction in amyloid beta (1 to 42)-induced reactive oxygen species formation at 20 uM after 3 hrs by DHE probe based fluorescence microscopic method; type: functional, cell-based
Procedure, shortened: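 SH-SY5Y cells on 8-well slides (1x10^4/well, 24 h) treated 3 h with compound (20 µM) and Aβ1-42 oligomers (10 µM) at 37 °C. Stained with dihydroethidium (10 µM, 30 min, dark), then 1 h in serum-free DMEM. Fluorescence imaged by microscopy; four random fields of 50–100 cells quantified in arbitrary units.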

[13] = Metal chelating activity assessed as compound-Fe3+ complex formation at 75 uM after 30 mins by UV-Vis spectrophotometric method; type: functional; procedure, shortened: as §2
SH-SY5Y [14] = experiment: Iron chelating activity in human SH-SY5Y cells assessed as reduction in FeSO4/H2O2-induced reactive oxygen species formation at 10 to 20 uM after 30 mins by DCFH-DA probe based fluorescence assay; type: functional, cell-based
Procedure, shortened: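 SH-SY5Y cells seeded at 3 x 10^4 cells/well and preloaded with DCFH-DA (10 µg/mL, 30 min, room temperature). Then given compound (5, 10, 20 µM) with FeSO4/H2O2 or CuSO4/H2O2 for 30 min; metal 25 µM and H2O2 100 µM per figure legend. Fluorescence read at ex 485/em 535 nm, arbitrary units. Mean ± SD of three experiments.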

SMILES: COc1cc(/C=C/C(=O)OCC2CCN(Cc3ccccc3)CC2)ccc1O
- Activity (Mus musculus [1]): Active
- Activity (Mus musculus [2]): Active
- Activity (SH-SY5Y [3]): Dose-dependent effect
- IC50 (SH-SY5Y [3]; Homo sapiens, SH-SY5Y, 24 h, read-out: IC50): 16.9 µM
- inhibition in vivo at 100 µmol/kg (Mus musculus [4]): 27%
- Ki (Acetylcholinesterase): 1.04 µM
- inhibition [5]: 50%
- inhibition (Mus musculus [6]): Active
- Activity (SH-SY5Y [7]): inactive
- Activity [8]: inactive
- Activity (SH-SY5Y [9]): Active
- inhibition in vivo at 100 µmol/kg (Mus musculus [10]): 30%
- EC50 [11]: 49.4 µM
- Activity (SH-SY5Y [12]): Active
- Activity [13]: inactive
- Activity (SH-SY5Y [14]): Active

— ChEMBL document CHEMBL4038269, “Design, synthesis and evaluation of novel feruloyl-donepezil hybrids as potential multitarget drugs for the treatment of Alzheimer's disease” (Eur J Med Chem, 2017)
